From ChEMBL document CHEMBL2177067 (J Med Chem, 2012)
Values after ≈ are worked out from the molar mass of the structure shown. Active and inactive are the calls of the source. The rule behind the calls is not given here.

Key:
[1] = Inhibition of Staphylococcus aureus ATCC 25923 replicative DnaB helicase-mediated ATP-dependent dissociation of Hel-5'FAM:Hel-3'BHQ by FRET assay
Outline: (§1)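 Unwinding was read by FRET as helicase-driven, ATP-dependent dissociation of annealed Hel-5′FAM and Hel-3′BHQ oligonucleotides, one fluorescent and the other quencher-labelled. The replicative helicases were prepared as described earlier.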

Staphylococcus aureus [2] = test: Antibacterial activity against Staphylococcus aureus ATCC 25923 by broth microdilution method in presence of reserpine; format: functional
[3] = Selectivity index, ratio of CC50 for human HeLa cells to MIC for Staphylococcus aureus ATCC 25923 in presence of reserpine; format: functional
Staphylococcus aureus [4] = test: Antibacterial activity against Staphylococcus aureus ATCC 25923 by broth microdilution method; format: functional
Replicative DNA helicase = target: T1, Replicative DNA helicase (Bacillus anthracis, UniProt A0A6L8Q2B7); test: Inhibition of Bacillus anthracis Sterne 34F2 replicative DNA helicase-mediated ATP-dependent dissociation of Hel-5'FAM:Hel-3'BHQ by FRET assay; parameters: species or system Bacillus anthracis str. Sterne; outline: as §1
T1 sequence (A0A6L8Q2B7 whole entry): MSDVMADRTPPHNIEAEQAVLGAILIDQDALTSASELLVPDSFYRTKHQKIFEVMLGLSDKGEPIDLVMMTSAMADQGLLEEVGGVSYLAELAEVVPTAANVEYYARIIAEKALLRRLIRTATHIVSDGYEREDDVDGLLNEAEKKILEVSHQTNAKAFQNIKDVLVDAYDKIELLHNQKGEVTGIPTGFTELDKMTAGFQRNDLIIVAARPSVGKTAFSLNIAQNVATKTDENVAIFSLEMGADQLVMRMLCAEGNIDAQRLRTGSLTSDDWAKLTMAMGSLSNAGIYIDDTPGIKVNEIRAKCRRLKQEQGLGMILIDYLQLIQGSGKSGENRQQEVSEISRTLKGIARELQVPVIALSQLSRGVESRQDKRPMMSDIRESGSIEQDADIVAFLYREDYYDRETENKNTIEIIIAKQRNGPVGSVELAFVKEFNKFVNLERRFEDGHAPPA

Bacillus anthracis [5] = test: Antibacterial activity against Bacillus anthracis by broth microdilution method; format: functional
HeLa = test: Cytotoxicity against human HeLa cells by MTS assay; format: cell-based
[6] = Selectivity index, ratio of CC50 for human HeLa cells to MIC for Bacillus anthracis; format: functional
Outline: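 Selectivity index is HeLa CC50 (MTS assay) divided by the bacterial MIC.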

Staphylococcus aureus [7] = test: Ratio of MIC for Staphylococcus aureus ATCC 25923 in presence of reserpine to MIC for Staphylococcus aureus ATCC 25923 in absence of reserpine; format: functional
Enterococcus faecalis [8] = test: Antibacterial activity against vancomycin-resistant Enterococcus faecalis 700802; format: functional
Staphylococcus aureus [9] = test: Antibacterial activity against methicillin-resistant Staphylococcus aureus 1234544081; format: functional
[10] = Inhibition of Staphylococcus aureus ATCC 25923 replicative DnaB helicase using 0.1875 to 3 mM ATP as substrate assessed as DNA duplex strand-unwinding by FRET assay
Outline: (§2)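 S. aureus helicase FRET unwinding assay run with varied DNA duplex or ATP concentrations, in triplicate. RFU/min slopes were normalized to the uninhibited control, and IC50 came from four-parameter nonlinear fits.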

Bacillus anthracis [11] = test: Antibacterial activity against Bacillus anthracis Sterne; format: functional
Staphylococcus aureus [12] = test: Antibacterial activity against Staphylococcus aureus ATCC 25923 assessed as re-growth at MIC after 24 hrs; format: functional, organism-based
Outline: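 At set times up to 24 h, aliquots were diluted and spread on inhibitor-free LB agar to count viable CFU.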

Enterococcus faecium [13] = test: Antibacterial activity against Enterococcus faecium ATCC 19434; format: functional
Staphylococcus aureus [14] = test: Antibacterial activity against methicillin-resistant Staphylococcus aureus 1094; format: functional
Enterococcus faecalis [15] = test: Antibacterial activity against vancomycin-resistant Enterococcus faecalis ATCC 51575; format: functional
Enterococcus faecium [16] = test: Antibacterial activity against vancomycin-resistant Enterococcus faecium 1644; format: functional
Staphylococcus aureus [17] = test: Antibacterial activity against methicillin-resistant Staphylococcus aureus 1234522733; format: functional
Staphylococcus aureus [18] = test: Inhibition of Staphylococcus aureus ATCC 25923 single-strand DNA stimulated ATPase activity of replicative DnaB helicase at 50 uM by FRET assay
Staphylococcus aureus [19] = test: Antibacterial activity against Staphylococcus aureus ATCC 25923; format: functional
Enterococcus faecalis [20] = test: Antibacterial activity against vancomycin-resistant Enterococcus faecalis F118; format: functional
Staphylococcus aureus [21] = test: Antibacterial activity against methicillin-resistant Staphylococcus aureus 1234547263; format: functional
Bacillus licheniformis = test: Antibacterial activity against Bacillus licheniformis ATCC 14580; format: functional
Staphylococcus aureus [22] = test: Antibacterial activity against methicillin-resistant Staphylococcus aureus 1234543349; format: functional
Enterococcus faecium [23] = test: Antibacterial activity against vancomycin-resistant Enterococcus faecium B42762; format: functional
Bacillus thuringiensis = test: Antibacterial activity against Bacillus thuringiensis ATCC 10792; format: functional
Enterococcus faecalis [24] = test: Antibacterial activity against vancomycin-resistant Enterococcus faecalis 51299; format: functional
Staphylococcus aureus [25] = test: Antibacterial activity against methicillin-resistant Staphylococcus aureus 1234558336; format: functional
[26] = Inhibition of Staphylococcus aureus ATCC 25923 replicative DnaB helicase using 3.3 to 90 nM Hel-5'FAM:Hel-3'BHQ as substrate assessed as DNA duplex strand-unwinding by FRET assay; outline: as §2
Staphylococcus aureus [27] = test: Antibacterial activity against methicillin-resistant Staphylococcus aureus 1234549404; format: functional
Enterococcus faecalis [28] = test: Antibacterial activity against Enterococcus faecalis ATCC 29212; format: functional

Cc1c(CCC(=O)O)c(=O)oc2c(C)c(OCc3ccc(-c4ccc(C(F)(F)F)cc4)cc3)ccc12
IC50 [1]: 3.3 µM | MIC (Staphylococcus aureus [2]): 6.3 µM | Selectivity Index [3]: 3.2 | MIC (Staphylococcus aureus [4]): 50 µM (≈ 24.8 µg/mL) | IC50 (Replicative DNA helicase): 6.1 µM | MIC (Bacillus anthracis [5]): < 0.8 µM | CC50 (HeLa): 20.3 µM | Selectivity Index [6]: >25.4 | Ratio (Staphylococcus aureus [7]): 8

Cc1c(CCC(=O)O)c(=O)oc2c(C)c(OCc3ccc(-c4ccccc4)cc3)ccc12
IC50 [1]: 2 µM | MIC (Enterococcus faecalis [8]): > 25 µg/mL | MIC (Staphylococcus aureus [9]): 1.56 µg/mL (≈ 3.64 µM) | IC50 [10]: 1.5 µM | MIC (Bacillus anthracis [11]): 0.52 µg/mL (≈ 1.21 µM) | Activity (Staphylococcus aureus [12]): Active | MIC (Enterococcus faecium [13]): 2.6 µg/mL (≈ 6.07 µM) | MIC (Staphylococcus aureus [4]): 2.5 µM (≈ 1.07 µg/mL) | MIC (Staphylococcus aureus [14]): 12.5 µg/mL (≈ 29.2 µM) | MIC (Enterococcus faecalis [15]): > 25 µg/mL | MIC (Enterococcus faecium [16]): 2.1 µg/mL (≈ 4.9 µM) | MIC (Staphylococcus aureus [17]): 2.6 µg/mL (≈ 6.07 µM) | IC50 (Replicative DNA helicase): 3 µM | MIC (Bacillus anthracis [5]): 1.25 µM (≈ 0.536 µg/mL) | inhibition (Staphylococcus aureus [18]): 6% | MIC (Staphylococcus aureus [19]): 1.56 µg/mL (≈ 3.64 µM) | MIC (Enterococcus faecalis [20]): 16.7 µg/mL (≈ 39 µM) | CC50 (HeLa): 82 µM | MIC (Staphylococcus aureus [21]): 2.1 µg/mL (≈ 4.9 µM) | MIC (Bacillus licheniformis): 0.39 µg/mL (≈ 0.91 µM) | MIC (Staphylococcus aureus [22]): 4.2 µg/mL (≈ 9.8 µM) | MIC (Enterococcus faecium [23]): 14.6 µg/mL (≈ 34.1 µM) | MIC (Bacillus thuringiensis): 0.65 µg/mL (≈ 1.52 µM) | MIC (Enterococcus faecalis [24]): 18.8 µg/mL (≈ 43.9 µM) | MIC (Staphylococcus aureus [25]): 3.1 µg/mL (≈ 7.23 µM) | IC50 [26]: 1.8 µM | MIC (Staphylococcus aureus [27]): 1.56 µg/mL (≈ 3.64 µM) | MIC (Enterococcus faecalis [28]): 5.2 µg/mL (≈ 12.1 µM)
